Results collected from several papers.
Each line is one published result; the experiments were not run side by side.
Target: Serine/threonine-protein kinase 32C (STK32C, Homo sapiens, UniProt Q86UX6)

COc1ccc2oc(-c3ccc4nc(N)oc4c3)c/c(=N\c3ccccc3NC(=O)CCN)c2c1
remaining binding (binding; 1 µM): 100%

CC(C)S(=O)(=O)c1ccc2nccc(Nc3ccc4sc(C5CCCC5)nc4c3)c2c1
activity vs control (enzyme activity; inhibitor; 1 µM): 102%

N#Cc1ccc(NC(=O)Nc2ccccc2)cc1
remaining binding (cell-free assay; competition with immobilised ligand; 25 µM): 77%

C[C@H]1CC[C@H](n2c3cnccc3c3cnc(Nc4ccc5c(n4)CCN(C(=O)CO)C5)nc32)CC1
remaining signal (cell-free assay; 1 µM): 100%

Cc1cc(O)c(-c2ccc([C@@H](C)CN(C)C)cc2)c2c1[nH]c(=O)c1sccc12
inhibition (enzyme activity; inhibitor; 0.1 µM; lysate): -1.49%

Cc1ccc(NC(=O)c2ccnc(C(F)(F)F)c2)cc1-c1cc(OCCO)nc(N2CCOCC2)c1
remaining binding (binding; 1 µM): 100%

CO[C@@H]1[C@H](N(C)C(=O)c2ccccc2)C[C@H]2O[C@]1(C)n1c3ccccc3c3c4c(c5c6ccccc6n2c5c31)C(=O)NC4
inhibition (enzyme activity; inhibitor; 1 µM): 0%

C#Cc1cnc(Nc2ccnc(CO)c2)nc1Nc1ccccc1S(C)(=O)=NC#N (stereo not shown)
remaining signal (cell-free assay; 1 µM): 100%

C=CC(=O)N1CCC[C@@H](n2nc(-c3ccc(Oc4ccccc4)cc3)c3c(N)ncnc32)C1
inhibition (enzyme activity; inhibitor; 1 µM): 14%

CCCCC(=O)Nc1ccc(-c2ccc3ncn(CCC)c(=O)c3c2)cn1
remaining binding (binding; competition with immobilised ligand; 0.5 µM): 92%
